From ChEMBL document CHEMBL3232959, “Design, synthesis and biological evaluation of small-azo-dyes as potent Vesicular Glutamate Transporters inhibitors” (Eur J Med Chem, 2014)
The source made the active and inactive calls. No cut-off for these calls is given here.

Columns and labels:
[1] = Inhibition of rat brain VGLUT assessed as inhibition of [3H]glutamate uptake into vesicles after 10 mins by scintillation spectrophotometry
Procedure, shortened: (§1)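 Crude rat synaptic vesicles were incubated at 37 °C in 10 mM HEPES-KOH pH 7.4 with 4 mM MgSO4, 4 mM KCl, 1 mM L-aspartate and test compound in DMSO. Uptake was started with ATP/Glu containing [3H]Glu and run for 10 min. It was stopped with ice-cold buffer, GF/C filtered, washed 4 times and counted by scintillation. Blanks without ATP or with CCCP/Trypan Blue were subtracted to give ATP-dependent uptake. At least triplicate.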

[2] = target: Synaptic vesicular amine transporter VMAT2 (Rattus norvegicus) (UniProt Q01827); test: Inhibition of rat vesicular monoamine transporter 2 assessed as inhibition of dopamine uptake at 200 uM
Rattus norvegicus [3] = organism: Rattus norvegicus; test: Inhibition of rat brain VGLUT assessed as inhibition of [3H]glutamate uptake into vesicles at 20 uM after 10 mins by scintillation spectrophotometry; procedure, shortened: as §1
Rattus norvegicus [4] = organism: Rattus norvegicus; test: Inhibition of rat brain VGLUT assessed as inhibition of [3H]glutamate uptake into vesicles at 250 uM after 10 mins by scintillation spectrophotometry
[5] = Competitive inhibition of rat brain VGLUT assessed as inhibition of [3H]glutamate uptake into vesicles after 10 mins by scintillation spectrophotometry
Procedure, shortened: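 Crude rat synaptic vesicles (50 µg aliquots) incubated in 10 mM HEPES-KOH pH 7.4, sucrose, 4 mM MgSO4, 4 mM KCl, L-aspartate. Uptake started with ATP plus Glu and [3H]Glu, 10 min at 37 °C. Compounds added from DMSO, final 0.20 nM upward. Ice-cold buffer stop, GF/C filtration, four washes, scintillation counting. Uptake without ATP or with CCCP/Trypan Blue subtracted; at least triplicate.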

Homo sapiens [6] = organism: Homo sapiens; test: Antagonist activity at mGluR (unknown origin) at 200 uM by cell-based assay
Homo sapiens [7] = organism: Homo sapiens; test: Agonist activity at mGluR (unknown origin) at 200 uM by cell-based assay

| SMILES | IC50 [1] [µM] | inhibition [2] | inhibition (Rattus norvegicus [3]) | also measured |
| --- | --- | --- | --- | --- |
| O=C(O)c1cc(C(=O)O)c2cc(/N=N/c3ccc(-c4ccccc4)cc3)ccc2n1 | 288 | – | – | – |
| Nc1cc(S(=O)(=O)O)cc2c1C(=O)/C(=N\Nc1ccc(C(=O)O)cc1F)C(S(=O)(=O)O)=C2 | – | inactive | 18% | – |
| O=C(O)c1cc(C(=O)O)c2ccccc2n1 | – | – | – | inhibition (Rattus norvegicus [4]): inactive |
| Nc1ccc(-c2ccc(N/N=C3\C(=O)c4c(N)cc(S(=O)(=O)O)cc4C=C3S(=O)(=O)O)c(C(F)(F)F)c2)cc1C(F)(F)F | 1.8 | inactive | 98% | – |
| Cc1cc(-c2ccc(/N=N/c3c(S(=O)(=O)O)cc4cc(S(=O)(=O)O)cc(N)c4c3O)c(C)c2)ccc1/N=N/c1c(S(=O)(=O)O)cc2cc(S(=O)(=O)O)cc(N)c2c1O [TRYPAN BLUE] | 0.05 | – | – | IC50 [5]: 100 nM |
| COc1cc(C(=O)O)ccc1N/N=C1\C(=O)c2c(N)cc(S(=O)(=O)O)cc2C=C1S(=O)(=O)O | – | inactive | 25% | – |
| O=C1/C(=N\Nc2ccc(I)cc2Cl)C(S(=O)(=O)O)=Cc2cc(S(=O)(=O)O)ccc21 | – | – | inactive | – |
| Cc1cc(-c2ccc(N/N=C3\C(=O)c4c(N)cc(S(=O)(=O)O)cc4C=C3S(=O)(=O)O)c(C)c2)ccc1N | – | inactive | 52% | – |
| Nc1cc(S(=O)(=O)O)cc2c1C(=O)/C(=N\Nc1c(O)c(F)c(C(=O)O)c(F)c1F)C(S(=O)(=O)O)=C2 | – | inactive | 18% | – |
| Nc1ccc(-c2ccc(N/N=C3\C(=O)c4c(N)cc(S(=O)(=O)O)cc4C=C3S(=O)(=O)O)c(F)c2)cc1F | 4.8 | inactive | 74% | – |
| Nc1cc(S(=O)(=O)O)cc2cc(S(=O)(=O)O)cc(O)c12 | – | – | inactive | – |
| Nc1cc(S(=O)(=O)O)cc2c1C(=O)/C(=N\Nc1c(F)c(F)c(-c3c(F)c(F)c(N)c(F)c3F)c(F)c1F)C(S(=O)(=O)O)=C2 | 3.3 | inactive | 96% | – |
| Nc1cc(S(=O)(=O)O)cc2c1C(=O)/C(=N\Nc1ccc(I)cc1Cl)C(S(=O)(=O)O)=C2 | – | inactive | 45% | – |
| Cc1cc(C(=O)O)cc(C)c1N/N=C1\C(=O)c2c(N)cc(S(=O)(=O)O)cc2C=C1S(=O)(=O)O | – | inactive | 5% | – |
| Nc1cc(S(=O)(=O)O)cc2c1C(=O)/C(=N\Nc1ccc(C(=O)O)cc1C(F)(F)F)C(S(=O)(=O)O)=C2 | 6.8 | inactive | 76% | – |
| Cc1cc(Br)cc(C)c1N/N=C1\C(=O)c2c(N)cc(S(=O)(=O)O)cc2C=C1S(=O)(=O)O | 2.1 | inactive | 77% | – |
| O=C1C(S(=O)(=O)O)=Cc2cc(S(=O)(=O)O)ccc2/C1=N/Nc1ccc(I)cc1Cl | – | – | inactive | – |

| SMILES | IC50 [1] [µM] | inhibition [2] | inhibition (Rattus norvegicus [3]) | also measured |
| --- | --- | --- | --- | --- |
| Nc1cc(S(=O)(=O)O)cc2c1C(=O)/C(=N\Nc1ccc(I)cc1C(F)(F)F)C(S(=O)(=O)O)=C2 | 5.8 | inactive | 83% | – |
| Nc1cc(S(=O)(=O)O)cc2c1C(=O)/C(=N\Nc1ccc(C(=O)O)cc1)C(S(=O)(=O)O)=C2 | – | inactive | 15% | – |
| Nc1ccc(-c2ccc(N/N=C3\C(=O)c4c(N)cc(S(=O)(=O)O)cc4C=C3S(=O)(=O)O)cc2)cc1 | – | inactive | 25% | – |
| Cc1cc(-c2ccc(/N=N/c3ccc4c(S(=O)(=O)O)cc(S(=O)(=O)O)c(N)c4c3O)c(C)c2)ccc1/N=N/c1ccc2c(S(=O)(=O)O)cc(S(=O)(=O)O)c(N)c2c1O [EVANS BLUE] | 0.087 | – | – | – |
| O=C(O)c1cc(C(=O)O)c2cccc(O)c2n1 | 286 | – | – | – |
| Nc1cc(S(=O)(=O)O)cc2c1C(=O)/C(=N\Nc1ccc(I)cc1F)C(S(=O)(=O)O)=C2 | – | inactive | 46% | – |
| COc1cc(-c2ccc(/N=N/c3ccc4c(S(=O)(=O)O)cc(S(=O)(=O)O)c(N)c4c3O)c(OC)c2)ccc1/N=N/c1ccc2c(S(=O)(=O)O)cc(S(=O)(=O)O)c(N)c2c1O [CHICAGO SKY BLUE] | 3 | – | – | – |
| Nc1cc(S(=O)(=O)O)cc2c1C(=O)/C(=N\Nc1ccc(Br)cc1)C(S(=O)(=O)O)=C2 | – | inactive | 33% | – |
| Cc1cc(I)ccc1N/N=C1\C(=O)c2c(N)cc(S(=O)(=O)O)cc2C=C1S(=O)(=O)O | 2.1 | inactive | 83% | Activity (Homo sapiens [6]): inactive; Activity (Homo sapiens [7]): inactive |
| Nc1cc(S(=O)(=O)O)cc2c1C(=O)/C(=N\Nc1ccc(C(=O)O)cc1Cl)C(S(=O)(=O)O)=C2 | – | inactive | 55% | – |
| Cc1cc(C(=O)O)ccc1N/N=C1\C(=O)c2c(N)cc(S(=O)(=O)O)cc2C=C1S(=O)(=O)O | – | inactive | 15% | – |
| Nc1cc(S(=O)(=O)O)cc2c1C(=O)/C(=N\Nc1c(O)c(F)c(Br)c(F)c1F)C(S(=O)(=O)O)=C2 | – | inactive | 39% | – |
| O=C(O)c1cc(C(=O)O)c2cc(/C=C/c3ccccc3)ccc2n1 | 40 | – | – | – |
| COc1cc(Br)ccc1N/N=C1\C(=O)c2c(N)cc(S(=O)(=O)O)cc2C=C1S(=O)(=O)O | > 20 | inactive | 42% | – |
| Nc1ccc(-c2ccc(N/N=C3\C(=O)c4c(N)cc(S(=O)(=O)O)cc4C=C3S(=O)(=O)O)c(Cl)c2)cc1Cl | 1.6 | inactive | 88% | Activity (Homo sapiens [6]): inactive; Activity (Homo sapiens [7]): inactive |
| N=c1ccc2c(=O)/c(=N\Nc3ccc(I)cc3Cl)c(S(=O)(=O)O)cc=2/c1=N/Nc1ccc(I)cc1Cl | – | – | inactive | – |
